Publication PMC3680915 (Biochemistry, 2013)
“Also recorded” adds a separate entry of the source.

Tests used:
Assay type in all cases: biochemical, bovine
[1] = target: T1, NADH:ubiquinone oxidoreductase (complex I) (Bos taurus, UniProt P25708); assay: NADH:APAD+ transhydrogenation
[2] = target: T1, NADH:ubiquinone oxidoreductase (complex I); assay: NADH:FeCN oxidoreduction; conditions: 0.1 mM NADH, 1 mM FeCN, pH 7.5, 32 °C
[3] = target: T1, NADH:ubiquinone oxidoreductase (complex I); assay: NADH:HAR oxidoreduction
[4] = target: T1, NADH:ubiquinone oxidoreductase (complex I); assay: Kinetic isotope effect in NAD; conditions: 1 mM FeCN, pH 7.5, 32 °C
[5] = target: T1, NADH:ubiquinone oxidoreductase (complex I); assay: Kinetic isotope effect in NAD; conditions: 3.5 mM HAR, pH 7.5, 32 °C
In short: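 Bovine heart complex I with hexaammineruthenium(III) as acceptor, at 32 °C. Donor concentration series used NADH, [4R-2H]NADH, [4S-2H]NADH, APADH and [4S-2H]APADH in 20 mM Tris-HCl pH 7.5. pH dependence was measured with NADH versus [4S-2H]NADH at 0.1 mM. Reactions were enzyme-initiated and read at 340–380 nm (ε 4.81 mM–1 cm–1). Background-subtracted initial rates over ~15 s; mean of ≥3 measurements.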

| SMILES | IC50 [1] | IC50 for inhibition of the FeCN reaction [2] | IC50 for inhibition of the FeCN reaction ([2]; listed as Adenosine) | IC50 [3] | IC50 for inhibition of the APAD+ reaction ([1]; 0.1 mM NADH, 1 mM APAD+, pH 7.5, 32 °C) | IC50 for inhibition of the HAR reaction ([3]; 0.1 mM NADH, 3.5 mM HAR, pH 7.5, 32 °C) | KIE in the APAD(H/D):FeCN reaction [4] | KIE in the APAD(H/D):HAR reaction [5] |
| --- | --- | --- | --- | --- | --- | --- | --- | --- |
| Nc1ncnc2c1ncn2[C@@H]1O[C@H](CO)[C@@H](O)[C@H]1O [adenosine] | 10 mM | no inhibition ^b | no discernible inhibition | 7 mM |  |  |  |  |
| NC(=O)c1ccc[n+]([C@@H]2O[C@H](COP(=O)([O-])O)[C@@H](O)[C@H]2O)c1 [NMN^+, nicotinamide mononucleotide] |  | does not inhibit; also recorded: no inhibition |  |  | does not inhibit; also recorded: no inhibition | does not inhibit; also recorded: no inhibition |  |  |
| [2H]C1C=CN(C2OC(COP(=O)(O)OP(=O)(O)OCC3OC(n4cnc5c(N)ncnc54)C(O)C3O)C(O)C2O)C=C1C(C)=O (stereo not drawn) [S-APADD, [4S-^2H]APADH] |  |  |  |  |  |  | ~6.5 | ~3.5 |
